The test system of series [1] is Rattus norvegicus. Put plainly: Anticonvulsant activity in po dosed albino Sprague-Dawley rat assessed as protection against maximal electroshock-induced seizure. Format: functional. As to conditions: albino Spague-Dawley. The procedure, abridged: (§1)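 Maximal electroshock (MES) seizure test within the NINDS Anticonvulsant Screening Program. Protection is scored as block of induced hind limb extension. Mice are dosed ip and rats po.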
A general note: The maximal electroshock test induces tonic seizures with an electrical stimulus.

Series [2] in a line: Neurotoxicity in po dosed albino Sprague-Dawley rat by rotarod test. As to conditions: in vivo. Format: toxicity, organism-based, albino Spague-Dawley. The method in brief:
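Rotorod test for behavioural neurotoxicity (mice ip, rats po). Median dose causing neurological impairment in 50% of animals (TD50, mg/kg) is determined only for compounds active in the MES test. The highest rat dose tested was 500 mg/kg.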
For orientation: Falling from the rotarod earlier than controls is read as motor impairment.

Series [3] has as its system Mus musculus. Kind of series: Anticonvulsant activity in ip dosed 6 Hz psychomotor seizure model of albino Carworth Farms number 1 mouse assessed as protection against seizure. Format: functional. The conditions noted are these: albino Carworth Farms number 1, ip. The procedure, abridged:
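Psychomotor 6 Hz seizure test at 32 mA in mice, compound given intraperitoneally, run within the NINDS Anticonvulsant Screening Program. Median effective dose (ED50) in mg/kg from quantitative screening.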

Series [4] concerns Rattus norvegicus. Put plainly: Protective index, ratio of neurotoxicity TD50 to anticonvulsant ED50 for po dosed albino Spague-Dawley rat. Format: functional. The method in brief:
(§2)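 Protective index is calculated as rotorod TD50 divided by MES ED50, both in mg/kg and from the same species and route (mice ip, rats po).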

Series [5] concerns Mus musculus. Put plainly: Anticonvulsant activity in ip dosed albino Carworth Farms number 1 mouse assessed as protection against maximal electroshock-induced seizure. The conditions noted are these: albino Carworth Farms number 1, ip. Format: functional. The method in brief:
as §1

In series [6] the test system is Rattus norvegicus. Put plainly: Anticonvulsant activity in ip dosed albino Sprague-Dawley rat assessed as protection against maximal electroshock-induced seizure. Format: functional. The conditions noted are these: albino Spague-Dawley. The procedure, abridged:
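Run under the NINDS Anticonvulsant Screening Program. Rats received compound intraperitoneally as a stated exception to the usual oral rat route. Protection meant blocking hind-limb extension in the maximal electroshock test. ED50 was derived from quantitative dose-response screening of compounds with significant activity.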

The nature of series [7]: Neurotoxicity in ip dosed albino Sprague-Dawley rat by rotarod test. Format: toxicity, organism-based, albino Spague-Dawley. The conditions noted are these: in vivo.
Series [8] in a line: Neurotoxicity in ip dosed albino Carworth Farms number 1 mouse by rotarod test. As to conditions: in vivo. Format: toxicity, organism-based.
Series [9] deals with Mus musculus. Put plainly: Protective index, ratio of neurotoxicity TD50 to anticonvulsant ED50 for ip dosed albino Carworth Farms number 1 mouse. Format: functional. The procedure, abridged:
as §2

Series [10] relates to Rattus norvegicus. Put plainly: Neurotoxicity in albino Sprague-Dawley rat assessed as induction of ataxia at up to 3000 mg/kg, po by rotarod test. Format: toxicity, organism-based, albino Spague-Dawley. The arrangement: dose 3000 mg/kg, route oral. As to conditions: in vivo. The method in brief:
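Rats were dosed orally. Median neurotoxic dose (TD50) was taken from behavioural neurological impairment, judged with the rotarod test. It was determined only for compounds with significant activity in the maximal electroshock test. Testing was done under the NINDS Anticonvulsant Screening Program procedures.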

Here are results for 28 compounds from ChEMBL document CHEMBL1212830, “The structure-activity relationship of the 3-oxy site in the anticonvulsant (R)-N-benzyl 2-acetamido-3-methoxypropionamide” (J Med Chem, 2010).

Turning to `C#CCOC[C@@H](NC(C)=O)C(=O)NCc1ccccc1`, the ED50 (commonly the midpoint of the dose-response relation) with Rattus norvegicus [1] came to 7.9 mg/kg; with Mus musculus [3], 29 mg/kg; in the series with Mus musculus [5], 16 mg/kg. The TD50 (commonly the dose at which the toxic effect under study appears in half of the subjects) in series [2] is over 500 mg/kg. Also, the “Ratio TD50/ED50” value in the series on Rattus norvegicus [4] is on record as over 63.
On to `CC(=O)N[C@H](COCCN=[N+]=[N-])C(=O)NCc1ccccc1`, for which the ED50 in the series on Rattus norvegicus [1] was over 40 mg/kg; in the series on Rattus norvegicus [6], 5.7 mg/kg; in the series on Mus musculus [3], 44 mg/kg; with Mus musculus [5], 100 mg/kg. In addition, the TD50 in series [7] amounted to 78 mg/kg. In addition, the “Ratio TD50/ED50” value in the series on Rattus norvegicus [4] is reported as over 13.
On to `CC(=O)N[C@H](COCCN=C=S)C(=O)NCc1ccccc1`, for which the 50% effective dose (ED50) with Rattus norvegicus [1] is under 30 mg/kg; with Mus musculus [5], over 300 mg/kg. Moreover, the TD50 in series [2] was over 30 mg/kg; in series [8] it was 100 mg/kg.
Consider `[2H]C([2H])([2H])OC[C@@H](NC(C)=O)C(=O)NCc1ccccc1`, for which, in the series on Rattus norvegicus [1], the ED50 was 5.2 mg/kg. Besides, the TD50 in series [2] was 200 mg/kg.
Take `CC(=O)N[C@H](COC1CCCCC1)C(=O)NCc1ccccc1`: the figures for the ED50 in the series with Rattus norvegicus [1] and in the series with Mus musculus [5] were 30 mg/kg and 100 mg/kg, respectively. Besides, the values for the TD50 in series [2] and in series [8] were over 30 mg/kg and 300 mg/kg, respectively.
Regarding `CC#CCOC[C@@H](NC(C)=O)C(=O)NCc1ccccc1`, the ED50 was determined as 6.4 mg/kg in the series with Rattus norvegicus [1] and 30 mg/kg in the series with Mus musculus [5]. Also, the TD50 in series [2] was over 500 mg/kg; in [8], 30 mg/kg.
Take `CC(=O)N[C@H](COCC1CCCCC1)C(=O)NCc1ccccc1`: in series [8], the TD50 turned out to be 300 mg/kg. In addition, the ED50 in the series with Mus musculus [5] came out at 100 mg/kg.
For `CC(=O)N[C@H](COCc1ccccc1)C(=O)NCc1ccccc1`, the “Ratio TD50/ED50” value in the series on Mus musculus [9] was 3.2. The median effective dose (ED50) in the series on Rattus norvegicus [1] was over 30 mg/kg; in the series with Mus musculus [5], 64 mg/kg. For the same compound, the TD50 was over 30 mg/kg in series [2] and 200 mg/kg in series [8].
Consider `C=CCCOC[C@@H](NC(C)=O)C(=O)NCc1ccccc1`, for which the median effective dose (ED50) turned out to be 17 mg/kg with Rattus norvegicus [1] and 30 mg/kg in the series on Mus musculus [5]. Further, the TD50 in series [2] is over 500 mg/kg; in [8] it was 100 mg/kg. Also, in the series with Rattus norvegicus [4], the “Ratio TD50/ED50” value was over 29.
For the compound `CC(=O)N[C@H](COCCC1CC1)C(=O)NCc1ccccc1`, the “Ratio TD50/ED50” value in the series with Mus musculus [9] is on record as 1.9. Moreover, the 50% effective dose (ED50) with Rattus norvegicus [1] is over 30 mg/kg; in the series on Mus musculus [5] it was 46 mg/kg. Besides, the TD50 was over 30 mg/kg in series [2] and 85 mg/kg in series [8].
As for `C#CCCOC[C@@H](NC(C)=O)C(=O)NCc1ccccc1`, the ED50 with Rattus norvegicus [1] came out at 11 mg/kg; with Mus musculus [5] it was 30 mg/kg. Also, the TD50 in [2] is 250 mg/kg; in series [8], 30 mg/kg. Also, the “Ratio TD50/ED50” value in the series on Rattus norvegicus [4] is on record as over 23.
With `CC(=O)N[C@H](COCCc1ccccc1)C(=O)NCc1ccccc1`, the figures for the median effective dose (ED50) in the series with Rattus norvegicus [1] and in the series on Mus musculus [5] were over 30 mg/kg and 100 mg/kg, respectively. Further, the TD50 was over 30 mg/kg in series [2] and 100 mg/kg in series [8].
For `CC(=O)N[C@H](COCCC1(C)N=N1)C(=O)NCc1ccccc1`, the ED50 stood at 44 mg/kg in the series on Rattus norvegicus [1] and 30 mg/kg in the series on Mus musculus [5]. Further, the TD50 in series [2] is over 500 mg/kg; in [8] it was 100 mg/kg. Also, the “Ratio TD50/ED50” value with Rattus norvegicus [4] is given as over 11.
Consider `CC(=O)N[C@H](COCCC=O)C(=O)NCc1ccccc1`, for which the results for the median effective dose (ED50) with Rattus norvegicus [1] and in the series with Mus musculus [5] were over 100 mg/kg and over 300 mg/kg, respectively. The compound further showed a TD50 in [8] of over 300 mg/kg.
With `CC(=O)NCCOC[C@@H](NC(C)=O)C(=O)NCc1ccccc1`, the results for the ED50 with Rattus norvegicus [1] and with Mus musculus [5] were over 30 mg/kg and over 300 mg/kg, respectively. In addition, the TD50 in series [2] is over 30 mg/kg; in [8] it was over 300 mg/kg.
As for `COCc1cn(CCOC[C@@H](NC(C)=O)C(=O)NCc2ccccc2)nn1`, the results for the ED50 with Mus musculus [3] and in the series with Mus musculus [5] were over 100 mg/kg and over 300 mg/kg, respectively. This compound had a TD50 in series [8] of over 300 mg/kg.
The compound `COCCOC[C@@H](NC(C)=O)C(=O)NCc1ccccc1` gave a TD50 in series [8] of 300 mg/kg. For the same compound, in the series with Mus musculus [5], the ED50 turned out to be 30 mg/kg.
Consider `CC(=O)N[C@H](COC(C)C)C(=O)NCc1ccccc1`, for which the “Ratio TD50/ED50” value in the series on Mus musculus [9] is reported as 3.3; in the series on Rattus norvegicus [4], over 58. The results for the 50% effective dose (ED50) in the series with Rattus norvegicus [1], in the series with Mus musculus [3] and with Mus musculus [5] were 8.6 mg/kg, 23 mg/kg and 23 mg/kg, respectively. In addition, the TD50 in series [2] was over 500 mg/kg.
On to `CCOC[C@@H](NC(C)=O)C(=O)NCc1ccccc1`, for which the entries for the “Ratio TD50/ED50” value with Mus musculus [9] and in the series on Rattus norvegicus [4] were 5.6 and over 89, respectively. For the same compound, the ED50 in the series with Rattus norvegicus [1] came to 5.6 mg/kg; with Mus musculus [5], 7.9 mg/kg. The compound also came in with a TD50 in series [2] of over 500 mg/kg.
For the compound `COCCOCCOC[C@@H](NC(C)=O)C(=O)NCc1ccccc1`, the 50% effective dose (ED50) was over 30 mg/kg in the series with Rattus norvegicus [1], over 100 mg/kg with Mus musculus [3] and over 300 mg/kg with Mus musculus [5]. For the same compound, the results for the TD50 in series [2] and in series [8] were over 50 mg/kg and over 300 mg/kg, respectively.
Turning to `CC(=O)N[C@H](COC(C)(C)C)C(=O)NCc1ccccc1`, the TD50 in series [8] is 300 mg/kg. Also, in the series with Mus musculus [5], the ED50 was 30 mg/kg.
In the same order, the values of `CC(=O)N[C@H](COc1ccccc1)C(=O)NCc1ccccc1` are over 600 mg/kg and 100 mg/kg.
In the case of `CC(=O)N[C@H](COCCC1CO1)C(=O)NCc1ccccc1` (mixture of isomers), the TD50 in [8] was over 300 mg/kg. For the same compound, in the series on Mus musculus [5], the 50% effective dose (ED50) is over 300 mg/kg.
`C=CCOCC(NC(C)=O)C(=O)NCc1ccccc1` (racemic) showed a TD50 in series [8] of 30 mg/kg. Besides, in the series with Mus musculus [5], the median effective dose (ED50) worked out at 30 mg/kg.
In turn, `COC[C@@H](NC(C)=O)C(=O)NCc1ccccc1` [LACOSAMIDE] came in with a TD50 in [2] of over 500 mg/kg.
Take `CCC1(c2ccccc2)C(=O)NC(=O)NC1=O` [PHENOBARBITAL]: the ED50 amounted to 9.1 mg/kg in the series with Rattus norvegicus [1] and 22 mg/kg with Mus musculus [5].
As to `O=C1NC(=O)C(c2ccccc2)(c2ccccc2)N1` [PHENYTOIN], the ED50 in the series with Rattus norvegicus [1] worked out at 30 mg/kg. In the series on Rattus norvegicus [10], the Activity result is given as “Non-toxic”.
For the compound `CCCC(CCC)C(=O)O` [VALPROIC ACID], the ED50 in the series with Mus musculus [5] was 270 mg/kg.
